# Activity calls are given as the source filed them. The calls are words filed in the database; no cut-off is given here.
# Legend:
# [1] = Selectivity ratio of IC50 for RGS8 to IC50 RGS4
# [2] = Aqueous solubility of the compound at 500 uM; format: physicochemical; conditions: buffer
# [3] = target: Regulator of G-protein signaling 4 (Homo sapiens, UniProt P49798); experiment: Inhibition of RGS4 interaction with Galpha0 protein by flow cytometry protein interaction assay
# How it was run: (§1)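 Inhibition of Gαo binding to RGS4 or RGS8. IC50 taken as the average of two independent experiments.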
# [4] = target: T1, Regulator of G-protein signaling 8 (Homo sapiens, UniProt P57771); experiment: Inhibition of RGS8 interaction with Galpha0 protein by flow cytometry protein interaction assay; how it was run: as §1
# T1 sequence (P57771 whole entry): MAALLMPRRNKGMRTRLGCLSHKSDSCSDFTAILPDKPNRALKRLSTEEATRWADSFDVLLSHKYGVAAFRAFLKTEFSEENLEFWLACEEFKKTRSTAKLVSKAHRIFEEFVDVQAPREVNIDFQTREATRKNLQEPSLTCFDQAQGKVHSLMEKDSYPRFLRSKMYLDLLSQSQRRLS
# [5] = target: Muscarinic acetylcholine receptor M3 (Homo sapiens) (UniProt P20309); experiment: Activity at human muscarinic M3 receptor expressed in HEK293T cells assessed as increase in carbachol-induced intracellular calcium level at 10 uM after 30 to 45 mins by fluorimetry; format: functional, cell-based; conditions: HEK-293T
# Chain of Muscarinic acetylcholine receptor M3 (Homo sapiens) (P20309 whole entry, looked up): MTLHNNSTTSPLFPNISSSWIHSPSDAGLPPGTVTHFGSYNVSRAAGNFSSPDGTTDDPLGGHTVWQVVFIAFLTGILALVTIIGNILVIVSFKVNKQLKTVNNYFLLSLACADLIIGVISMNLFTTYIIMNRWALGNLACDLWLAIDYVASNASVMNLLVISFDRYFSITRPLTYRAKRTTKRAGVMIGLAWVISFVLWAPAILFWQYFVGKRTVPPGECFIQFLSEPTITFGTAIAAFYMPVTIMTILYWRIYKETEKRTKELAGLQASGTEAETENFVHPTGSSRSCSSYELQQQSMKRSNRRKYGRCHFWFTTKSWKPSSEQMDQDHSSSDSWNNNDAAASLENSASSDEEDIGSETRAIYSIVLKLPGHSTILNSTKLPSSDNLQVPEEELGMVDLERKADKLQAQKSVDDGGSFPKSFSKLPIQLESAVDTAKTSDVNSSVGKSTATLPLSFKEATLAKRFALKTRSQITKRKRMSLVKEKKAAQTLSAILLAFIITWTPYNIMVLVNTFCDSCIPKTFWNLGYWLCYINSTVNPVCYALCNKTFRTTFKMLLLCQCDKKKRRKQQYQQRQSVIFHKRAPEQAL
# How it was run: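 HEK-293 cells stably expressing human M3 muscarinic receptor, plated overnight, loaded with Fluo4-NW for 30 min at 37 °C. Compound added at 10 uM final in 1% DMSO; baseline fluorescence read after 30-45 min, then carbachol injected (10 nM final). Intracellular Ca++ rise expressed as percent of baseline; triplicate determinations, DMSO control n=16.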
# Chain of Regulator of G-protein signaling 4 (P49798 whole entry): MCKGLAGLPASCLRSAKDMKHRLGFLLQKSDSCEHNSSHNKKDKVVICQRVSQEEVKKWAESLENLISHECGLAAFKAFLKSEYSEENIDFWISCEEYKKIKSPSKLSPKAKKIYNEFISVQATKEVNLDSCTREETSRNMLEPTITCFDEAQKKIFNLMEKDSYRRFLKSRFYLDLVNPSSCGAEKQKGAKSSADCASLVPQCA
Ratio IC50 [1],SMILES,other results
239,O=c1sn(-c2ccccc2)c(=O)n1Cc1ccccc1,
335,O=c1sn(-c2cccc(Cl)c2)c(=O)n1Cc1ccccc1,
460,Cc1ccc(-n2sc(=O)n(Cc3ccc(Cl)c(Cl)c3)c2=O)cc1,
558,Cc1cccc(-n2sc(=O)n(Cc3ccccc3)c2=O)c1,
842,CCn1sc(=O)n(Cc2ccc(F)cc2)c1=O,
1780,COc1ccc(Cn2c(=O)sn(-c3ccc(C)cc3)c2=O)cc1,IC50 [3]: 0.176 µM
1000,Cc1ccc(-n2sc(=O)n(Cc3cccc(Cl)c3)c2=O)cc1,
245,O=c1sn(-c2cccc(Cl)c2)c(=O)n1Cc1ccc(F)cc1,
515,COc1ccc(-n2sc(=O)n(Cc3ccccc3)c2=O)cc1,
286,O=c1sn(-c2cccc(C(F)(F)F)c2)c(=O)n1Cc1ccccc1,
149,O=c1sn(-c2ccc(Cl)c(Cl)c2)c(=O)n1Cc1ccccc1,
2840,Cc1ccc(Cn2sc(=O)n(Cc3ccccc3)c2=O)cc1,
1340,Cc1ccc(Cn2c(=O)sn(-c3ccc(C)cc3)c2=O)cc1,
380,O=c1sn(-c2ccccc2)c(=O)n1Cc1ccc(F)cc1,
366,Cc1ccc(-n2sc(=O)n(Cc3ccc(F)cc3)c2=O)cc1,IC50 [3]: 0.0301 µM; Activity [5]: Active; IC50 [4]: 11 µM
3090,Cc1ccc(Cn2sc(=O)n(Cc3ccc(F)cc3)c2=O)cc1,
679,Cc1ccc(-n2sc(=O)n(Cc3cccc(C)c3)c2=O)cc1,
2170,Cc1ccc(-n2sc(=O)n(Cc3ccc(Cl)cc3)c2=O)cc1,
183,O=c1sn(-c2ccc(Cl)cc2)c(=O)n1Cc1ccccc1,
519,Cc1ccc(-n2sc(=O)n(Cc3ccccc3)c2=O)cc1,
59,Cc1cccc(-n2sc(=O)n(Cc3ccc(F)cc3)c2=O)c1,

# Continued, molecule first:
SMILES,Ratio IC50 [1],other results
CCn1sc(=O)n(C)c1=O,1660,solubility [2]: soluble
CCCCn1sc(=O)n(C)c1=O,1210,solubility [2]: soluble
Cc1ccc(-n2sc(=O)n(C)c2=O)cc1,445,
CCCCn1c(=O)sn(-c2ccc(C)cc2)c1=O,483,
O=c1sn(-c2ccc(Cl)c(Cl)c2)c(=O)n1Cc1ccc(F)cc1,481,
Cc1ccc(CN2C(=O)CN(c3ccc(C)cc3)C2=O)cc1,,IC50 [3]: > 100 µM; IC50 [4]: > 100 µM
Cc1ccc(-n2sc(=O)n(CC(C)C)c2=O)cc1,550,
CC(C)Cn1c(=O)sn(C(C)(C)C)c1=O,6660,solubility [2]: soluble
O=c1sn(-c2ccc(Cl)cc2)c(=O)n1Cc1ccc(F)cc1,564,
CCCCn1sc(=O)n(CC(C)C)c1=O,2540,solubility [2]: soluble
COc1ccc(-n2sc(=O)n(Cc3ccc(F)cc3)c2=O)cc1,1050,
CCn1sc(=O)n(CCOC)c1=O,665,Activity [5]: inactive
CCCCn1sc(=O)n(Cc2ccc(F)cc2)c1=O,2020,
CCCCn1c(=O)sn(C(C)(C)C)c1=O,2220,solubility [2]: soluble
CCCCn1c(=O)sn(CC)c1=O,,solubility [2]: soluble; Activity [5]: inactive
O=c1sn(-c2cccc(C(F)(F)F)c2)c(=O)n1Cc1ccc(F)cc1,204,
CCn1sc(=O)n(CC(C)C)c1=O,2680,solubility [2]: soluble
Cn1c(=O)sn(C(C)(C)C)c1=O,2020,solubility [2]: soluble
CCCCn1sc(=O)n(CCCC)c1=O,4110,solubility [2]: soluble
